{"data": "Experimental data pooled from the literature", "cell line": "PC-9", "read-out": "cell growth or viability", "time": "72 h", "note": "Lines come from different studies, so protocols differ."}
{"SMILES": "O=C(Nc1ccc(Cl)cc1)Nc1nc2cc(-c3ccc4ncn(CCN5CCOCC5)c(=O)c4c3)ccc2s1", "method": "MTT", "measurement": "IC50", "value": "> 20 µM"}
{"SMILES": "COc1ccc(N(Cc2csc(-c3ccccc3)n2)C(=O)CCCCCC(=O)NO)cc1", "method": "MTT", "measurement": "IC50", "value": "0.53 µM"}
{"SMILES": "O=C(NCc1cn(Cc2ccc(Br)cc2)nn1)Nc1ccccc1Br", "method": "CCK-8", "tested at": "20 µM", "measurement": "viability", "value": "99.2%"}
{"SMILES": "COc1ccc(C(=O)Nc2nc3cc(-c4ccc5ncn(Cc6ccccc6)c(=O)c5c4)ccc3s2)cc1", "method": "MTT", "measurement": "IC50", "value": "> 20 µM"}
{"SMILES": "O=C(Nc1cccc(-c2cn(Cc3ccc(Br)cc3)nn2)c1)Nc1ccccc1Br", "method": "CCK-8", "tested at": "20 µM", "measurement": "viability", "value": "128%"}
{"SMILES": "COc1ccc(NC(=O)NCc2cn(Cc3ccc(Cl)cc3)nn2)cc1", "method": "CCK-8", "tested at": "20 µM", "measurement": "viability", "value": "96.2%"}
{"SMILES": "COc1ccc(NC(=O)Nc2nc3cc(-c4ccc5ncn(CCN6CCOCC6)c(=O)c5c4)ccc3s2)cc1", "method": "MTT", "measurement": "IC50", "value": "> 20 µM"}
{"SMILES": "COc1ccc(NC(=O)Nc2ccc(-c3cn(Cc4ccc(Br)cc4)nn3)cc2)cc1", "method": "CCK-8", "tested at": "20 µM", "measurement": "viability", "value": "93%"}
{"SMILES": "O=C(Nc1ccc(Cl)cc1)Nc1cccc(-c2cn(Cc3ccc(Cl)cc3)nn2)c1", "method": "CCK-8", "tested at": "20 µM", "measurement": "viability", "value": "95.4%"}
{"SMILES": "COc1ccc(NC(=O)Nc2ccc(-c3cn(Cc4ccc(C)cc4)nn3)cc2)cc1", "method": "CCK-8", "tested at": "20 µM", "measurement": "viability", "value": "87.1%"}
{"SMILES": "COc1ccc(NC(=O)Nc2nc3cc(-c4ccc5ncn(Cc6ccccc6)c(=O)c5c4)ccc3s2)cc1", "method": "MTT", "measurement": "IC50", "value": "> 20 µM"}
{"SMILES": "COc1ccc(N(Cc2nc(-c3ccc(F)cc3)cs2)C(=O)CCCCCC(=O)NO)cc1", "method": "MTT", "measurement": "IC50", "value": "0.73 µM"}
{"SMILES": "COc1ccc(NC(=O)Nc2cccc(-c3cn(Cc4ccc(C)cc4)nn3)c2)cc1", "method": "CCK-8", "tested at": "50 µM", "measurement": "viability", "value": "92.6%"}
{"SMILES": "O=C(Nc1ccc(F)cc1)Nc1nc2cc(-c3ccc4ncn(CC(=O)N5CCOCC5)c(=O)c4c3)ccc2s1", "method": "MTT", "measurement": "IC50", "value": "> 20 µM"}
{"SMILES": "O=C(NCc1cn(Cc2ccc(Cl)cc2)nn1)Nc1ccccc1Br", "method": "CCK-8", "tested at": "20 µM", "measurement": "viability", "value": "94.5%"}
{"SMILES": "O=C(Nc1nc2cc(-c3ccc4ncn(Cc5ccccc5)c(=O)c4c3)ccc2s1)c1ccccc1", "method": "MTT", "measurement": "IC50", "value": "> 20 µM"}
{"SMILES": "COc1ccc(NC(=O)Nc2ccc(-c3cn(Cc4ccc(Cl)cc4)nn3)cc2)cc1", "method": "CCK-8", "tested at": "20 µM", "measurement": "viability", "value": "91%"}
{"SMILES": "O=C(Nc1ccc(Cl)cc1)Nc1ccc(-c2cn(Cc3ccc(Br)cc3)nn2)cc1", "method": "CCK-8", "tested at": "50 µM", "measurement": "viability", "value": "80.4%"}
{"SMILES": "COc1ccc(NC(=O)NCc2cn(Cc3ccccc3C)nn2)cc1", "method": "CCK-8", "tested at": "20 µM", "measurement": "viability", "value": "94.4%"}
{"SMILES": "O=C(Nc1cccc(-c2cn(Cc3ccc(Cl)cc3)nn2)c1)Nc1ccccc1Br", "method": "CCK-8", "tested at": "50 µM", "measurement": "viability", "value": "107%"}
